Test results as given in ChEMBL document CHEMBL1143088, “Non-acidic pyrazole EP1 receptor antagonists with in vivo analgesic efficacy” (Bioorg Med Chem Lett, 2008).
pIC50, pKi: −log10 of the molar value.

Experiments:
[1] = target: T1, Prostaglandin E2 receptor EP3 subtype (Homo sapiens, UniProt P43115); test: Antagonist activity at PGE2-EP3 receptor assessed as PGE2-induced intracellular calcium mobilization; assay type: functional, cell-based
T1 sequence (P43115 whole entry): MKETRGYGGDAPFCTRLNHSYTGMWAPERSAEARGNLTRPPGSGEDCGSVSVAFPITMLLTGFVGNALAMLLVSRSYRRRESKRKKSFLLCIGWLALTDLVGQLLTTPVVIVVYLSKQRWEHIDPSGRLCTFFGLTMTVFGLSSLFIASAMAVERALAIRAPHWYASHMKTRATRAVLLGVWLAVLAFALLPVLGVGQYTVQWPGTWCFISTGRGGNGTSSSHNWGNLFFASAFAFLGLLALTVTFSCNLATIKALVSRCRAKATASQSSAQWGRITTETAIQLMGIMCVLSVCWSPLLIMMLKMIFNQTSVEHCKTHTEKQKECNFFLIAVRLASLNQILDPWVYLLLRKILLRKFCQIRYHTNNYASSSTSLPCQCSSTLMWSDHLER

[2] = target: Cytochrome P450 2D6 (Homo sapiens, UniProt P10635); test: Inhibition of CYP2D6; assay type: ADME
[3] = Drug level in Sprague-Dawley rat brain at steady state at […], iv after 18 hrs; assay type: ADME, organism-based; parameters: route intravenous; conditions: read-out: Drug uptake
In short: (§1)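 Male Sprague–Dawley rat given iv infusion over 18 h at 5 mL/kg/h (0.518 mg/kg/h) in 0.9% saline with 2% DMSO, 20% Kleptose. Serial blood samples every 15 min over last hour to confirm steady state; after 18 h blood taken, rat culled, brain homogenized; blood and brain analysed by LC/MS/MS.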

[4] = Half life in rat at 10 mL/h/kg, iv; assay type: ADME, organism-based; conditions: in vivo
In short: (§2)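 Male rats (n = 1 per compound) dosed iv at 10 mL/h/kg over 1 h via femoral vein cannula, target 1 mg free compound/kg, formulated at 0.1 mg/mL in 0.9% saline with 2% DMSO and 10–20% Kleptose (some with a molar equivalent NaOH), filtered before dosing.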

[5] = Ratio of drug level in brain to blood in Sprague-Dawley rat at […], iv; assay type: ADME, organism-based; parameters: route intravenous; in short: as §1
[6] = Clearance at steady state in Sprague-Dawley rat blood at […], iv after 18 hrs; assay type: ADME, organism-based; parameters: route intravenous; conditions: whole blood; in short: as §1
[7] = target: T2, Prostaglandin E2 receptor EP1 subtype (Homo sapiens, UniProt P34995); test: Antagonist activity at PGE2-EP1 receptor assessed as PGE2-induced response by schild analysis; assay type: functional; conditions: read-out: pA2 (converted)
T2 sequence (P34995 whole entry): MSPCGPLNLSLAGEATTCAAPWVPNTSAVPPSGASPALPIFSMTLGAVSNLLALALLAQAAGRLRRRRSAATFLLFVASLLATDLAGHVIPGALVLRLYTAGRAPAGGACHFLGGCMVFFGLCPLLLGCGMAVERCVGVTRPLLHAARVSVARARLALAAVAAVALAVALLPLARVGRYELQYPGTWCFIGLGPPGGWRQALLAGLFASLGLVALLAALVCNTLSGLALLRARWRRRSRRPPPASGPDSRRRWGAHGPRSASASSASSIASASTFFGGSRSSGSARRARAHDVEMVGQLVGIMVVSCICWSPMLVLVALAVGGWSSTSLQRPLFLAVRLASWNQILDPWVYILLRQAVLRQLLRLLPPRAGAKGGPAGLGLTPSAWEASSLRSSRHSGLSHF

[8] = tested on: Blood; test: Drug uptake in FCA-induced hypersensitivity rat blood at 3 mg/kg, po administered with DMSO as vehicle; assay type: ADME, organism-based; parameters: dose 3 mg/kg, route oral; conditions: in vivo, read-out: Drug uptake
In short: (§3)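 CFA inflammatory pain rats dosed orally at 1, 3, 10 and 30 mg/kg in 2% DMSO and 20% Kleptose water; weight-bearing readout and blood/brain samples taken 1 h post-dose. Blood levels mean of seven rats; brain levels mean of two or three rats; Br:Bl average of three rats.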

[9] = tested on: Brain; test: Drug uptake in FCA-induced hypersensitivity rat brain at 30 mg/kg, po administered with DMSO as vehicle; assay type: ADME, organism-based; parameters: dose 30 mg/kg, route oral; conditions: in vivo, read-out: Drug uptake; in short: as §3
[10] = Clearance in blood in rat at 10 mL/h/kg, iv; assay type: ADME, organism-based; conditions: whole blood; in short: as §2
[11] = tested on: Brain; test: Drug uptake in FCA-induced hypersensitivity rat brain at 10 mg/kg, po administered with DMSO as vehicle; assay type: ADME, organism-based; parameters: dose 10 mg/kg, route oral; conditions: in vivo, read-out: Drug uptake; in short: as §3
[12] = target: T3, Cytochrome P450 1A2 (Homo sapiens, UniProt P05177); test: Inhibition of CYP1A2; assay type: ADME
T3 sequence (P05177 whole entry): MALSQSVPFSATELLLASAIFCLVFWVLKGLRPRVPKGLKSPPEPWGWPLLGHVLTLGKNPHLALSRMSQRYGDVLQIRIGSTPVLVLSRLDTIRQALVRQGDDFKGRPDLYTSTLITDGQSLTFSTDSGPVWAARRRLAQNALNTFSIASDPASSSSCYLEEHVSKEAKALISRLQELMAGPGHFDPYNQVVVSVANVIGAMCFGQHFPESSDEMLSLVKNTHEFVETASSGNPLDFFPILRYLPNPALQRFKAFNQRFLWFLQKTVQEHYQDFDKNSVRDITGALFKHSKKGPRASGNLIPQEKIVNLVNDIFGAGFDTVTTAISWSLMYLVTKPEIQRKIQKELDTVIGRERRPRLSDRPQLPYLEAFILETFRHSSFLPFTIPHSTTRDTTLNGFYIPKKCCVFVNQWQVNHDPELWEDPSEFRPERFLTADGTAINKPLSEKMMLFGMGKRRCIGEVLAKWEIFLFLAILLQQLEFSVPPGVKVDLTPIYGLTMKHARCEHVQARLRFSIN

[13] = Ratio of drug level in brain to blood in FCA-induced hypersensitivity rat at 30 mg/kg, po administered with DMSO as vehicle; assay type: ADME, organism-based; parameters: dose 30 mg/kg, route oral; in short: as §3
[14] = target: Cytochrome P450 3A4 (Homo sapiens, UniProt P08684); test: Inhibition of CYP3A4; assay type: ADME
[15] = target: T2, Prostaglandin E2 receptor EP1 subtype; test: Displacement of [3H]PGE2 from human PGE2-EP1 receptor expressed in CHO-K1 cells; assay type: cell-based
[16] = tested on: Blood; test: Drug uptake in FCA-induced hypersensitivity rat blood at 1 mg/kg, po administered with DMSO as vehicle; assay type: ADME, organism-based; parameters: dose 1 mg/kg, route oral; conditions: in vivo, read-out: Drug uptake; in short: as §3
[17] = Ratio of drug level in brain to blood in FCA-induced hypersensitivity rat at 3 mg/kg, po administered with DMSO as vehicle; assay type: ADME, organism-based; parameters: dose 3 mg/kg, route oral; in short: as §3
[18] = tested on: Blood; test: Drug uptake in FCA-induced hypersensitivity rat blood at 30 mg/kg, po administered with DMSO as vehicle; assay type: ADME, organism-based; parameters: dose 30 mg/kg, route oral; conditions: in vivo, read-out: Drug uptake; in short: as §3
[19] = tested on: Brain; test: Drug uptake in FCA-induced hypersensitivity rat brain at 1 mg/kg, po administered with DMSO as vehicle; assay type: ADME, organism-based; parameters: dose 1 mg/kg, route oral; conditions: in vivo, read-out: Drug uptake; in short: as §3
[20] = Volume of distribution at steady state in rat at 10 mL/h/kg, iv; assay type: ADME, organism-based; conditions: in vivo, read-out: Vdss; in short: as §2
[21] = Ratio of drug level in brain to blood in FCA-induced hypersensitivity rat at 10 mg/kg, po administered with DMSO as vehicle; assay type: ADME, organism-based; parameters: dose 10 mg/kg, route oral; in short: as §3
[22] = target: Cytochrome P450 2C19 (Homo sapiens, UniProt P33261); test: Inhibition of CYP2C19; assay type: ADME
[23] = tested on: Blood; test: Drug uptake in FCA-induced hypersensitivity rat blood at 10 mg/kg, po administered with DMSO as vehicle; assay type: ADME, organism-based; parameters: dose 10 mg/kg, route oral; conditions: in vivo, read-out: Drug uptake; in short: as §3
[24] = target: Cytochrome P450 2C9 (Homo sapiens, UniProt P11712); test: Inhibition of CYP2C9; assay type: ADME
[25] = tested on: Brain; test: Drug uptake in FCA-induced hypersensitivity rat brain at 3 mg/kg, po administered with DMSO as vehicle; assay type: ADME, organism-based; parameters: dose 3 mg/kg, route oral; conditions: in vivo, read-out: Drug uptake; in short: as §3
[26] = Ratio of drug level in brain to blood in FCA-induced hypersensitivity rat at 1 mg/kg, po administered with DMSO as vehicle; assay type: ADME, organism-based; parameters: dose 1 mg/kg, route oral; in short: as §3
[27] = Drug level in Sprague-Dawley rat blood at steady state at […], iv after 18 hrs; assay type: ADME, organism-based; parameters: route intravenous; conditions: whole blood, read-out: Drug uptake; in short: as §1
[28] = tested on: Rattus norvegicus; test: Reversal of FCA-induced hypersensitivity in orally dosed rat assessed as reduction in weight bearing administered with DMSO as vehicle; assay type: functional; conditions: po
In short: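 The CFA inflammatory pain model used rats dosed orally at 1, 3, 10 and 30 mg/kg in 2% DMSO and 20% Kleptose in water. Weight bearing was the efficacy readout at 1 h post-dose. Blood (seven rats) and brain (two to three rats) were sampled at that time. ED50 was given in mg/kg.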

[29] = target: T2, Prostaglandin E2 receptor EP1 subtype; test: Antagonist activity at PGE2-EP1 receptor assessed as PGE2-induced intracellular calcium mobilization; assay type: functional, cell-based
[30] = Distribution coefficient, logD at pH 7.4; assay type: physicochemical; conditions: octanol/water
In short: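 Distribution coefficient between n-octanol and water buffered to pH 7.4; log10 of ratio of equilibrium concentrations of all species.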

Chain of Cytochrome P450 3A4 (P08684 whole entry): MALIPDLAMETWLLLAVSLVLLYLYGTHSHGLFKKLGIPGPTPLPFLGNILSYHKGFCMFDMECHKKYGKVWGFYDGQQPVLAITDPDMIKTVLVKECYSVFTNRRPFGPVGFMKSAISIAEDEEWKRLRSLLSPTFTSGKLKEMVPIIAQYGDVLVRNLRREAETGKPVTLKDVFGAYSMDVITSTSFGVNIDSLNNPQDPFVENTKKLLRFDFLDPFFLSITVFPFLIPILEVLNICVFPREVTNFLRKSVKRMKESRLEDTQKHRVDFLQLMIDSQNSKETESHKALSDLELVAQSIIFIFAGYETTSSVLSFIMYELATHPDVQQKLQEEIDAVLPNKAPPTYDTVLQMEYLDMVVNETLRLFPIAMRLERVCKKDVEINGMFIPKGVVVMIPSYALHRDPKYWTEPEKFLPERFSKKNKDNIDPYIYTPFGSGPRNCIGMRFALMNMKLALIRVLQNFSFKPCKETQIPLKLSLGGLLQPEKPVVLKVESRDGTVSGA
Chain of Cytochrome P450 2C19 (P33261 whole entry): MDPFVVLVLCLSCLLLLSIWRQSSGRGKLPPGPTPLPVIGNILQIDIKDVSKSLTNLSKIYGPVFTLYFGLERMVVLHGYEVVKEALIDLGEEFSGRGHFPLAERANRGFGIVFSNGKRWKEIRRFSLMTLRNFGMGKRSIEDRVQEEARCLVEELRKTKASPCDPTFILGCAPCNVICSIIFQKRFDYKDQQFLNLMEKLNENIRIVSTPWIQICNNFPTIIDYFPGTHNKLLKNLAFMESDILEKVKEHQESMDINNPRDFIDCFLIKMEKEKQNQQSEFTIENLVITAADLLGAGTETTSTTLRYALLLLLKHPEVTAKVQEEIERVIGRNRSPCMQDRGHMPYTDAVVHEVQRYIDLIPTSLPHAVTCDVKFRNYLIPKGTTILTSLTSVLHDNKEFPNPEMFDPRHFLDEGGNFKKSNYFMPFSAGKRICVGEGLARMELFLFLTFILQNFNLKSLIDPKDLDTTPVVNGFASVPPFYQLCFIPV
Chain of Cytochrome P450 2C9 (P11712 whole entry): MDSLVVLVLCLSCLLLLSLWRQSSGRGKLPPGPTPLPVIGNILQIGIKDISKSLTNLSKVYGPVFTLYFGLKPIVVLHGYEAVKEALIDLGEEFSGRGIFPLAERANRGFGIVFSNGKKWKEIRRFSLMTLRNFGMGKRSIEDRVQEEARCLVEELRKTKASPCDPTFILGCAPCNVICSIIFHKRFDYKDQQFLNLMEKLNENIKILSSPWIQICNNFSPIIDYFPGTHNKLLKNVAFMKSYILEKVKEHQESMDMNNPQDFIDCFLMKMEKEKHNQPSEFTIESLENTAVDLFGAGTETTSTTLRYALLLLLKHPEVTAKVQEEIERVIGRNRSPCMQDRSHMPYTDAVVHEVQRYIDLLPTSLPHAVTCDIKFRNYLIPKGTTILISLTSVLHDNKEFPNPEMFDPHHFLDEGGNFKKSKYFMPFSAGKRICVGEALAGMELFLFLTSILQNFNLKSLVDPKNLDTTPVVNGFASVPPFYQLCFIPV
Chain of Cytochrome P450 2D6 (P10635 whole entry): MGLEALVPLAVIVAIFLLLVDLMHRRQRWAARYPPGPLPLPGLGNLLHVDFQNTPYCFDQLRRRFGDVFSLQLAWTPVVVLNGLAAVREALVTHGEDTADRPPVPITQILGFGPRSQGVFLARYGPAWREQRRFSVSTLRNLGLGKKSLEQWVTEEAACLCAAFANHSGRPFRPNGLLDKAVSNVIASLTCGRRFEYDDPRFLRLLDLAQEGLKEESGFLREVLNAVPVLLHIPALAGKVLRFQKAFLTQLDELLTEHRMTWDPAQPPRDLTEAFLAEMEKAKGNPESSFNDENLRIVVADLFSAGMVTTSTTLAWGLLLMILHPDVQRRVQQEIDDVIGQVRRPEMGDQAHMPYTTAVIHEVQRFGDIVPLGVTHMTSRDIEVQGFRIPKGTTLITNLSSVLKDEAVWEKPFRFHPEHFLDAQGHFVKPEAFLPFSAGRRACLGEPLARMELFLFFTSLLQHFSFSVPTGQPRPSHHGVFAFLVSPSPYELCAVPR

In the case of `Cc1cc(NC(=O)OC(C)(C)C)nn1Cc1cc(Cl)ccc1OCc1ccccc1`, the pKi [1] was < 5.00, the pIC50 [2] was < 4.00 and the concentration at 18 h [3] was 1400 nM. The half-life [4] was 3 h, the Kp [5] was 3.44 and the clearance [6] was 54 mL/min/kg. For the same compound, the Kb [7] was 0.0501 µM, the concentration [8] was 210 nM and the concentration [9] was 836 nM. For the same compound, the clearance [10] was 42 mL/min/kg, the concentration [11] was 781 nM and the pIC50 [12] was < 4.00. The Kp [13] was 2.73, the pIC50 [14] was < 4.00 and the pIC50 [15] was 7.60. The concentration [16] was 57 nM, the Kp [17] was 2.66 and the concentration [18] was 299 nM. It also gave a concentration [19] of 106 nM, a Vd [20] of 8.6 L/kg and a Kp [21] of 2.26. For the same compound, the pIC50 [22] was < 4.00, the concentration [23] was 302 nM and the pIC50 [24] was 4.80. The concentration [25] was 473 nM, the Kp [26] was 2.66 and the concentration at 18 h [27] was 408 nM. The ED50 [28] was 5.36 mg/kg, the pKi [29] was 7.80 and the logD [30] was > 3.7.
